This note sets out measurements from ChEMBL document CHEMBL1135530, “Selective alpha4beta7 integrin antagonists and their potential as antiinflammatory agents” (J Med Chem, 2002).

One test concerns the target T1, Integrin alpha-4/beta-7 (Homo sapiens, UniProt P13612+P26010).
T1 sequence (P13612 whole entry): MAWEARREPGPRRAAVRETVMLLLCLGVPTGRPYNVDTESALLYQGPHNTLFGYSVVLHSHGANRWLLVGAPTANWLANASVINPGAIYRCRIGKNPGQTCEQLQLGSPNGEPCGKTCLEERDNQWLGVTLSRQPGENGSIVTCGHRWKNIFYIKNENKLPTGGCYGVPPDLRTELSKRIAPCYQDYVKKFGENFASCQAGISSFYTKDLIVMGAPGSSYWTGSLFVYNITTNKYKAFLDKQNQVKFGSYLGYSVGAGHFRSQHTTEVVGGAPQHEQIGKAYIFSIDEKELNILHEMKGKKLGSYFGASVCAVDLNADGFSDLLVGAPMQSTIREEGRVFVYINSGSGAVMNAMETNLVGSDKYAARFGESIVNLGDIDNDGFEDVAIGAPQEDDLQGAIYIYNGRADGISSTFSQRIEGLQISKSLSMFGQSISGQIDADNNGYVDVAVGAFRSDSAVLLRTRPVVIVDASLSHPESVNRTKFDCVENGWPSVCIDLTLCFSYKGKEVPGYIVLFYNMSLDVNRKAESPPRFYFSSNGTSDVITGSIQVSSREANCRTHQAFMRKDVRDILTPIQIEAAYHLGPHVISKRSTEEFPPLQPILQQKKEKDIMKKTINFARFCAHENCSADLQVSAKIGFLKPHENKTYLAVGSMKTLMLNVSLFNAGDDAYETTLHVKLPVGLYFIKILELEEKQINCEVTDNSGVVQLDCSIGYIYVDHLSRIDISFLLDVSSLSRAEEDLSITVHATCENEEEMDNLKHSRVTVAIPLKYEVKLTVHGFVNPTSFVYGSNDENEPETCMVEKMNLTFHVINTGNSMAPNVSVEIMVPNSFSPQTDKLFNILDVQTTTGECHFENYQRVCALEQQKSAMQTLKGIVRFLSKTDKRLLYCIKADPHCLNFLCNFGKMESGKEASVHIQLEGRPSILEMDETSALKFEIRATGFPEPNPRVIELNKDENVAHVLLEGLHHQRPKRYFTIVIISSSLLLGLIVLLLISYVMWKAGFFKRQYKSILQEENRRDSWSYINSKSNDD
T1 sequence (P26010 whole entry): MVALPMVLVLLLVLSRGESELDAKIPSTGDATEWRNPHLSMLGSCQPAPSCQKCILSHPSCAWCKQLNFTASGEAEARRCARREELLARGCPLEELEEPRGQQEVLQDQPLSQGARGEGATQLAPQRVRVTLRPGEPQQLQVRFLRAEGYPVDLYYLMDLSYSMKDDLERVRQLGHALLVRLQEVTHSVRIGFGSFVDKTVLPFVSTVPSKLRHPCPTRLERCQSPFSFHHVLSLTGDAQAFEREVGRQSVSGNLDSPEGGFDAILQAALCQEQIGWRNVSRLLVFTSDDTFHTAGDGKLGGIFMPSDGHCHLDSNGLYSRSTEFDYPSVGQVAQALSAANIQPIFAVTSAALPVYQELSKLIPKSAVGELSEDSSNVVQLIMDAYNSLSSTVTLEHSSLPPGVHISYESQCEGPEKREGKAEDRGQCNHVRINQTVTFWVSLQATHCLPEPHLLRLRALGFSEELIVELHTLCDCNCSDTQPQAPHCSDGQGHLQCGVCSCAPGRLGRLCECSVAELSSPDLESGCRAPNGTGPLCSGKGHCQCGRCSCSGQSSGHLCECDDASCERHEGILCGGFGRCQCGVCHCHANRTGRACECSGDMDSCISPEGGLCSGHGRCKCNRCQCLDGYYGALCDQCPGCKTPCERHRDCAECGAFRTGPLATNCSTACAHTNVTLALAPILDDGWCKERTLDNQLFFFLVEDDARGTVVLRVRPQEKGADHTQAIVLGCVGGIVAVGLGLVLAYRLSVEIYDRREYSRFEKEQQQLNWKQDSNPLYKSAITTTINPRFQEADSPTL
Kind of test: Ability to block the alpha4-beta7 integrin-MAdCAM-1 binding interaction using a protein ELISA format. It is filed as protein-complex assay. The method, boiled down: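 Plates coated overnight at 4 °C with anti-human α4 antibody 9F10 (2 µg/mL), blocked in Tris pH 7.5 buffer with 1 mM MnCl2, Tween-20 and 0.5% BSA, then loaded with α4β7 purified from transfected JY cells (2 µg/mL). Compounds (1 nM–200 µM final, triplicate) plus MAdCAM-1-Ig-HRP (1 µg/mL), 2 h room temperature. TMB read at 450 nm; IC50 at half-maximal absorbance.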
(In an ELISA, binding on a coated surface is turned into a signal by an enzyme label.)

Another test has as its target Integrin alpha-4/beta-1 (Homo sapiens, UniProt P05556+P13612). The test is described as follows: Inhibitory concentration affording 50% inhibition of alpha4-beta1 integrin binding to VCAM-1, using ELISA assay. Format: protein-complex assay. The method, boiled down:
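α4β1 extracted from Ramos cell membranes (lectin chromatography, gel filtration in 1% octylglucoside), with 1 mM MnCl2 throughout. Wells coated with 4 µg/mL recombinant soluble human VCAM-1 (5 N-terminal Ig domains, from CHO cells) and blocked with 1% BSA. Inhibitor and receptor 2 h at 37 °C in Tris pH 7.4. Bound receptor detected with anti-β1 mAb 2D4.6, then HRP anti-mouse and TMB at 450 nm. IC50 at half-maximal absorbance.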

Structures are written as SMILES. Peptide text beside a SMILES is read from it.

Chain of Integrin alpha-4/beta-1 (P05556 whole entry, one chain of several, the tested form may be a part): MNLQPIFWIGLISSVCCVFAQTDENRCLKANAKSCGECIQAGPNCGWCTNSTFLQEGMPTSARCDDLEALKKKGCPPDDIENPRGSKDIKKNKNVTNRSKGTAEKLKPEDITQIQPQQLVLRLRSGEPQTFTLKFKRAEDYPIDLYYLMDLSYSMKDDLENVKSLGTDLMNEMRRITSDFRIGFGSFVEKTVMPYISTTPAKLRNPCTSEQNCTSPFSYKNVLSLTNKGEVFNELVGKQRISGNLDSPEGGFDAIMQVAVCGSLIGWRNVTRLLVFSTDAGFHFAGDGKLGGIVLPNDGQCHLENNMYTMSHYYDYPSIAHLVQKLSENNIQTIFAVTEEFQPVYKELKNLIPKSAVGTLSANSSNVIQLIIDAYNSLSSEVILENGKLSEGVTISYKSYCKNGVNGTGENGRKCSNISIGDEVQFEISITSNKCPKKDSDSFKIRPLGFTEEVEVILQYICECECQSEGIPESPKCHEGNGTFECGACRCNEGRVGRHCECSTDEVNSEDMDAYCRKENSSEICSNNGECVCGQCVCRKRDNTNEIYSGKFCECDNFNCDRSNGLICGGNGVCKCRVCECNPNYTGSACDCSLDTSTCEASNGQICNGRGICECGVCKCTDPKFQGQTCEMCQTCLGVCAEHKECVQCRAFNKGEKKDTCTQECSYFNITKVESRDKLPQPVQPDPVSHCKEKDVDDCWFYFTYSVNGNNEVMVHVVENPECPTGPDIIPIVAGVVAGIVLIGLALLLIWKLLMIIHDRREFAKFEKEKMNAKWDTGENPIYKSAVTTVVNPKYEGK

One may read the IC50 as the concentration at which inhibition is half-maximal. A high value points to weaker potency in that assay. For the compound `C[C@@H](O)[C@@H]1NC(=O)[C@H](CC(=O)O)NC(=O)[C@H](CO)NC(=O)[C@H](CCCNC(=N)N)NC(=O)[C@@H](N)CSSC[C@@H](C(N)=O)NC(=O)[C@@H]2CCCN2C1=O`, the values for the IC50 at Integrin alpha-4/beta-7 and at Integrin alpha-4/beta-1 were 40000 nM and 37000 nM, respectively.
For the compound `CSCC[C@H](NC(=O)[C@H](CC(C)C)NC(=O)[C@H](Cc1c[nH]c2ccccc12)NC(=O)[C@H](CCCN=C(N)N)NC(=O)[C@H](CCC(=O)O)NC(=O)[C@H](Cc1c[nH]c2ccccc12)NC(C)=O)C(=O)N[C@@H](CC(=O)O)C(=O)N[C@H]1CSSC[C@@H](C(=O)NCC(=O)N[C@@H](CCC(=O)O)C(=O)N[C@@H](CO)C(=O)N[C@@H](Cc2c[nH]cn2)C(=O)N[C@@H](CCC(N)=O)C(=O)N[C@@H](CCC(=O)O)C(N)=O)NC(=O)[C@H](CC(C)C)NC(=O)[C@H]([C@@H](C)O)NC(=O)[C@H](CC(=O)O)NC(=O)[C@H](CO)NC(=O)[C@H](CCCN=C(N)N)NC1=O` (HELM PEPTIDE1{[ac].W.E.R.W.L.M.D.C.R.S.D.T.L.C.G.E.S.H.Q.E.[am]}$PEPTIDE1,PEPTIDE1,9:R3-15:R3$$$V2.0), the IC50 is 1300 nM on Integrin alpha-4/beta-7 and 12100 nM on Integrin alpha-4/beta-1.
Regarding `CC(C)C[C@@H]1NC(=O)[C@H]([C@@H](C)O)NC(=O)[C@H](CC(=O)O)NC(=O)[C@H](CO)NC(=O)[C@H](Cc2c[nH]c3ccccc23)NC(=O)[C@@H](N)CSSC[C@@H](C(N)=O)NC1=O`, the IC50 at Integrin alpha-4/beta-7 is 430 nM; on Integrin alpha-4/beta-1 it was 160 nM.
On the same counts, the results for `CC[C@H](C)[C@@H]1NC(=O)[C@H]([C@@H](C)O)NC(=O)[C@H](CC(=O)O)NC(=O)[C@H](CO)NC(=O)[C@H](CCCNC(=N)N)NC(=O)[C@@H](N)CSSC[C@@H](C(N)=O)NC1=O` are 1800 nM and 25000 nM.
As for `CSCC[C@H](N)C(=O)N[C@@H](CC(=O)O)C(=O)N[C@H]1CSSC[C@@H](C(=O)NCC(=O)N[C@@H](CCC(=O)O)C(N)=O)NC(=O)[C@H](CC(C)C)NC(=O)[C@H]([C@@H](C)O)NC(=O)[C@H](CC(=O)O)NC(=O)[C@H](CO)NC(=O)[C@H](CCCNC(=N)N)NC1=O` (HELM PEPTIDE1{M.D.C.R.S.D.T.L.C.G.E.[am]}$PEPTIDE1,PEPTIDE1,3:R3-9:R3$$$V2.0), the IC50 turned out to be 190 nM at Integrin alpha-4/beta-7 and 4200 nM at Integrin alpha-4/beta-1.
The corresponding values for `CC[C@H](C)[C@@H]1NC(=O)[C@H](CCCN=C(N)N)NC(=O)[C@@H](N)CSSC[C@@H](C(N)=O)NC(=O)[C@H](CC(C)C)NC(=O)[C@H]([C@@H](C)O)NC(=O)[C@H](CC(=O)O)NC1=O` are 20000 nM and 1200 nM.
For the compound `C[C@@H]1NC(=O)[C@H]([C@@H](C)O)NC(=O)[C@H](CC(=O)O)NC(=O)[C@H](CO)NC(=O)[C@H](CCCN=C(N)N)NC(=O)[C@@H](N)CSSC[C@@H](C(N)=O)NC1=O` (HELM PEPTIDE1{C.R.S.D.T.A.C.[am]}$PEPTIDE1,PEPTIDE1,1:R3-7:R3$$$V2.0), the figures for the IC50 at Integrin alpha-4/beta-7 and on Integrin alpha-4/beta-1 were 23000 nM and 40000 nM, respectively.
Regarding `CC(C)C[C@@H]1NC(=O)[C@H](CCCN=C(N)N)NC(=O)[C@@H](N)CSSC[C@@H](C(N)=O)NC(=O)[C@H](CC(C)C)NC(=O)[C@H]([C@@H](C)O)NC(=O)[C@H](CC(=O)O)NC1=O`, the IC50 on Integrin alpha-4/beta-7 was determined as 1900 nM; on Integrin alpha-4/beta-1, 800 nM.
Turning to `CC(C)C[C@@H]1NC(=O)[C@H]([C@@H](C)O)NC(=O)[C@H](CC(=O)O)NC(=O)[C@H](CO)NC(=O)[C@H](CCCNC(=N)N)NC(=O)[C@@H](N)CSSC[C@@H](C(=O)O)NC1=O`, the IC50 at Integrin alpha-4/beta-7 was determined as 130 nM; at Integrin alpha-4/beta-1, 400 nM.
On to `CC(C)C[C@@H]1NC(=O)[C@H](CO)NC(=O)[C@H](CC(=O)O)NC(=O)[C@H](CO)NC(=O)[C@H](CCCNC(=N)N)NC(=O)[C@@H](N)CSSC[C@@H](C(N)=O)NC1=O`, for which the IC50 on Integrin alpha-4/beta-7 is 290 nM; on Integrin alpha-4/beta-1, 14000 nM.
With `CC(C)C[C@@H]1NC(=O)[C@H]([C@@H](C)O)NC(=O)[C@H](CC(=O)O)NC(=O)[C@H](C)NC(=O)[C@H](CCCNC(=N)N)NC(=O)[C@@H](N)CSSC[C@@H](C(N)=O)NC1=O` (HELM PEPTIDE1{C.R.A.D.T.L.C.[am]}$PEPTIDE1,PEPTIDE1,1:R3-7:R3$$$V2.0), the IC50 was 2200 nM on Integrin alpha-4/beta-7 and 3600 nM on Integrin alpha-4/beta-1.
